HKDC1 inhibitor – HKDC1 hexokinase inhibitors, primary screen, biochemical, fluorescence, uHTS. inhibition, % at 20 µM. recombinant HKDC1, G6PDH/diaphorase resazurin coupled fluorescence. Q2TB90. actives 0.16% (n = 340,000). AID 493160, 2011;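 active = inhibition above about 35% when tested at 20 µM, limit read from the data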;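 note: plate controls were DMSO wells with enzyme for no effect and DMSO wells lacking enzyme for full effect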
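Test system: recombinant HKDC1 (HK5) hexokinase enzyme, produced in-house / Doses: 20 µM test compound, 1% DMSO / Timing: 90 min, room temperature / Detection: G6PDH/diaphorase-coupled fluorescence, 1 mM NADP, 100 µM resazurin, 525/613 nm / Control set: DMSO wells with and without enzyme mix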
Fh CTSL1 inh – Fasciola hepatica cathepsin L1 inhibitors, primary screen, counter-screen for PFM18AAP inhibitor project, biochemical, QFRET, fluorogenic peptide substrate | recombinant F. hepatica cathepsin L1, Z-Leu-Arg-MCA fluorescence | actives 0.49% (n = 300,000) | inhibition, % at 5.96 µM;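 active = inhibition above the mean of all tested compounds plus 3 SD, set per screening campaign, cut at about 17% in these data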;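 note: 0% = plate median of test compound wells and 100% = 1 µM Z-Phe-Ala-diazomethylketone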
TDP2 inh – human TDP2 enzyme inhibitors, primary screen, biochemical, epi absorbance, recombinant enzyme; Tyrosyl-DNA phosphodiesterase 2 (Homo sapiens), O95551; inhibition, % at 12.8 µM; T5PNP hydrolysis, p-nitrophenol absorbance 415 nm; actives 0.34% (n = 370,000);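 active = inhibition above the mean of all tested compounds plus 3 SD, set per campaign, cut at about 25% in these data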;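 note: 0% = DMSO with enzyme and 100% = buffer with substrate but no TDP2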
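Assay system: recombinant human TDP2 / Reagent: T5PNP substrate at 5 mM, a TopII-DNA adduct mimic / Measured by: epi absorbance from released p-nitrophenol / Evaluation: % inhibition relative to enzyme-containing and enzyme-free wells / Control set: enzyme-free and DMSO wells / Replicates: each compound tested once, singlicate / Schedule: enzyme reaction with compound for 2 h at 37 °C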
UCH37 DUB inh – inhibitors of human UCH37 deubiquitinase, primary screen, biochemical, Ub-AMC cleavage, fluorescence; Ubiquitin carboxyl-terminal hydrolase isozyme L5 (Homo sapiens), Q9Y5K5; purified proteasome/UCH37; inhibition, % (concentration not given with the values); actives 0.33% (n = 330,000);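 active = mean inhibition over replicate wells above about 20%, limit read from the data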;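 note: 0% = compound-free wells with enzyme and 100% = wells lacking proteasome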
Target sequence (Q9Y5K5 whole entry, looked up): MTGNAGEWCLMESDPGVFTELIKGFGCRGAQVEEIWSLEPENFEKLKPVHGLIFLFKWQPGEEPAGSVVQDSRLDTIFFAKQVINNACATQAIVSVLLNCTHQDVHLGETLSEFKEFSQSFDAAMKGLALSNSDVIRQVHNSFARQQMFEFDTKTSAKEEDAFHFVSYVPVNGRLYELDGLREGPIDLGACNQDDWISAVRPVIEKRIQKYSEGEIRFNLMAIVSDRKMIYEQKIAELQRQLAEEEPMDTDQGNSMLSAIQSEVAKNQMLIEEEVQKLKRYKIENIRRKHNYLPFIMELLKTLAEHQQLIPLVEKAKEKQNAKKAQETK
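Schedule: 30 min plus 25 min, room temperature / Material: human UCH37 within purified proteasomes / Technique: AMC fluorescence intensity at 355/460 nm / Buffer or medium: pH 7.4 Tris-HCl (50 mM) with ovalbumin, ATP-MgCl2, DTT / Controls: wells without proteasome as full block, compound-free enzyme plus substrate as uninhibited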
PAD4 FP inh – human PAD4 inhibitors, primary screen, biochemical, fluorescence polarization, 1536-well format. AID 485272, 2010. actives 0.41% (n = 330,000). inhibition, % at 6.36 µM. Protein-arginine deiminase type-4 (Homo sapiens), Q9UM07. recombinant PAD4, RCA probe fluorescence polarization;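 active = percent inhibition above a cutoff equal to the mean of all tested compounds plus 3 SD, cut at about 15% in these data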;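 note: 0% = PAD4 with RCA probe and DMSO and 100% = probe without PAD4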
GSTO1 inh – inhibitors of recombinant GSTO1, primary screen, counter-screen for RBBP9 inhibitor project, biochemical, fluorescence polarization. Glutathione S-transferase omega-1 (Homo sapiens), P78417. activity-based probe fluorescence polarization. inhibition, % at 5.96 µM. actives 1.1% (n = 300,000);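 active = inhibition above the campaign mean inhibition plus 3 SD, cut at about 35% in these data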;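 note: 0% = GSTO1-1 with DMSO and 100% = wells lacking GSTO1-1 enzyme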
Target sequence (P78417 whole entry, looked up): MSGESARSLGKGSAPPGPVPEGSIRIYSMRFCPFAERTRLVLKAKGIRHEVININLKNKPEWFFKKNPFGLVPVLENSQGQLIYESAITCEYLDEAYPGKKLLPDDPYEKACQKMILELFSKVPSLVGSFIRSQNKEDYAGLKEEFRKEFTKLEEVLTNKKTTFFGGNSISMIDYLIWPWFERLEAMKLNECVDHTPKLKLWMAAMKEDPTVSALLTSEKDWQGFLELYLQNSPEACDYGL
Active calls of the source: *. Hits are enriched below; roughly 1.6% of the tested compounds scored in any of these assays.

`Cc1c(C#N)c(NC(=O)CCl)n(Cc2cccs2)c1C` gave HKDC1 inhibitor 10, Fh CTSL1 inh 51*, TDP2 inh 5, UCH37 DUB inh 7, PAD4 FP inh 4 and GSTO1 inh 87*.
Screening COc1ccc(NC(=O)CN(C)S(=O)(=O)c2ccc(Br)s2)cc1OC returned HKDC1 inhibitor 1, Fh CTSL1 inh 2, TDP2 inh -3, UCH37 DUB inh 0, PAD4 FP inh -1 and GSTO1 inh 5.
CCc1cc2c(SCC(=O)c3ccccc3)ncnc2s1 was read as HKDC1 inhibitor -6, Fh CTSL1 inh 19*, TDP2 inh -7, UCH37 DUB inh -1, PAD4 FP inh 2 and GSTO1 inh 2.
O=C(O)CCc1ccc(-c2ccc(Br)cc2)n1-c1cccc(O)c1 was read as HKDC1 inhibitor 2, Fh CTSL1 inh -1, TDP2 inh -13, UCH37 DUB inh 2, PAD4 FP inh 2 and GSTO1 inh 35*.
`Fc1ccc2c(c1)C(=NNc1ccccn1)CCS2` gave UCH37 DUB inh 7.
`Cc1[nH]c2ccccc2c1SCC(=O)NC1CCCCC1` gave HKDC1 inhibitor -15, Fh CTSL1 inh 23*, TDP2 inh -1, UCH37 DUB inh 2, PAD4 FP inh -1 and GSTO1 inh 12.
COc1ccc(C(C)=NNS(=O)(=O)c2ccccc2)c(OC)c1 was read as UCH37 DUB inh 3.
Clc1ccccc1-c1nn2c(-c3cc(-c4ccccc4)n[nH]3)nnc2s1 was read as TDP2 inh 6.
Screening O=C1NC(c2cccc3ccccc23)Nc2ccccc21 (centres undefined) returned HKDC1 inhibitor 1 and TDP2 inh 3.
Screening COc1ccc(NC(=O)Cn2c(=O)sc3ccccc32)c(OC)c1 returned HKDC1 inhibitor 1, Fh CTSL1 inh 21*, TDP2 inh -2, UCH37 DUB inh 2, PAD4 FP inh 3 and GSTO1 inh 7.
Screening CCOC(=O)/C(=C/C1=CC(=C/N(C)C)/C(=O)O1)C(C)=O returned HKDC1 inhibitor -1, Fh CTSL1 inh 4, TDP2 inh -2, UCH37 DUB inh 22*, PAD4 FP inh -4 and GSTO1 inh 5.
O=C(O)c1cc(-c2ccc(/C=c3\sc4nc5ccc(Br)cc5n4c3=O)o2)ccc1Cl was read as Fh CTSL1 inh -8, PAD4 FP inh -3 and GSTO1 inh 41*.
For NC(N)=NN=Cc1cccc([N+](=O)[O-])c1O the results were UCH37 DUB inh 4.
Screening Cc1noc(NS(=O)(=O)c2ccc(NC(=O)CC34CC5CC(CC(Br)(C5)C3)C4)cc2)c1C returned HKDC1 inhibitor 2, Fh CTSL1 inh 20*, TDP2 inh 6, UCH37 DUB inh 0, PAD4 FP inh 7 and GSTO1 inh 8.
For O=C(COC(=O)c1ccc([N+](=O)[O-])o1)NC1CCCc2ccccc21 (centres undefined) the results were HKDC1 inhibitor 1, TDP2 inh 14, UCH37 DUB inh 20* and PAD4 FP inh -14.
`Cc1ccccc1NC(=O)COC(=O)CCc1nc2ccccc2c(=O)[nH]1` gave HKDC1 inhibitor -2, Fh CTSL1 inh -3, TDP2 inh -5, UCH37 DUB inh 1, PAD4 FP inh -2 and GSTO1 inh -17.
Screening O=C(/C=C/c1cccc([N+](=O)[O-])c1)c1ccc([N+](=O)[O-])o1 returned HKDC1 inhibitor 55*, Fh CTSL1 inh -1, TDP2 inh 8, UCH37 DUB inh 1, PAD4 FP inh -2 and GSTO1 inh 19.
For O=C(CC(c1ccco1)C1CCCCC1=O)c1ccco1 (centres undefined) the results were HKDC1 inhibitor 6, Fh CTSL1 inh 64*, TDP2 inh 8, UCH37 DUB inh 1, PAD4 FP inh -4 and GSTO1 inh 11.
Screening O=C(Nc1ccc2nsnc2c1)N1CCCCCC1 returned HKDC1 inhibitor 10, Fh CTSL1 inh 2, TDP2 inh 4, UCH37 DUB inh -40, PAD4 FP inh -8 and GSTO1 inh 15.
For COc1cc(OC)cc(C(=O)N[C@H](C(=O)OCC(=O)c2ccc(F)cc2)C(C)C)c1 the results were HKDC1 inhibitor -3, Fh CTSL1 inh 18*, TDP2 inh -6, UCH37 DUB inh 5, PAD4 FP inh -3 and GSTO1 inh 4.
For CCC(=O)NC(c1cccs1)c1cc([N+](=O)[O-])c2cccnc2c1O (centres undefined) the results were HKDC1 inhibitor 9, Fh CTSL1 inh 0, TDP2 inh -1, UCH37 DUB inh 20*, PAD4 FP inh 0 and GSTO1 inh -2.
`CC(=O)Nc1ccc(NC2=C(Cl)C(=O)c3ccccc3C2=O)cc1` gave HKDC1 inhibitor -36, TDP2 inh 13 and UCH37 DUB inh 12.
Screening CC(C)(C)c1ccc(OCc2ccc(C(=O)NN=Cc3ccc(O)c(O)c3)cc2)cc1 returned UCH37 DUB inh -8.
N#Cc1sc2nc(C3CC3)cc(-c3ccccc3)c2c1N was read as HKDC1 inhibitor 5, Fh CTSL1 inh -6, TDP2 inh -1, UCH37 DUB inh -93, PAD4 FP inh 7 and GSTO1 inh -3.
Screening O=C(NN=Cc1sc2ccccc2c1O)c1cccc2ccccc12 returned UCH37 DUB inh 5.
Screening CCc1cc(S(N)(=O)=O)cc(CC)c1NC(C)=O returned HKDC1 inhibitor -2, Fh CTSL1 inh 1, TDP2 inh 7, UCH37 DUB inh 0, PAD4 FP inh -2 and GSTO1 inh 6.
`CC=NNC(=O)CNC(=O)CNC(=O)c1ccccc1` gave UCH37 DUB inh 4.
Screening Cc1cccc(NS(=O)(=O)c2cc(C(=O)NCCC3=CCCCC3)ccc2Cl)c1 returned HKDC1 inhibitor 3, Fh CTSL1 inh 4, TDP2 inh -14, UCH37 DUB inh 21*, PAD4 FP inh -3 and GSTO1 inh -7.
Screening Cc1nc2ccc(C(=O)OCc3ccccc3Br)cc2nc1C returned HKDC1 inhibitor 2, Fh CTSL1 inh 19*, TDP2 inh 4, UCH37 DUB inh 2, PAD4 FP inh -2 and GSTO1 inh 8.

Screens from PubChem.
